pIC50: −log10 of the molar value.
How the values were obtained:
Nucleic Acid = experiment: Effect on cellular protein DNA complex formation(%) at 10 uM in comparison with etoposide; assay type: functional
[1] = Concentration required for 50% reduction in KB cell number after 3-day incubation; assay type: functional, cell-based, Homo sapiens
[2] = biological target: DNA topoisomerase II (Homo sapiens) (UniProt P11388+Q02880); experiment: Inhibition of human DNA Topoisomerase II; assay type: protein assay
Summary of the method: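 Human DNA topoisomerase II catalytic inhibition was tested at five concentrations (10, 20, 25, 50 and 100 μM). ID50 was set from the degree of inhibition observed across these concentrations.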

| Compound | pIC50 [1] | ID50 [2] | Complex formation (Nucleic Acid) |
| --- | --- | --- | --- |
| CCOC(=O)c1ccc(N[C@@H]2c3cc4c(cc3[C@@H](c3cc(OC)c(O)c(OC)c3)[C@H]3C(=O)OC[C@@H]32)OCO4)cc1 | 6.08 |  | 207% |
| COc1cc([C@@H]2c3cc4c(cc3[C@@H](Nc3ccc(F)cc3)[C@H]3COC(=O)[C@H]23)OCO4)cc(OC)c1O | 6.62 |  | 213% |
| COc1cc([C@@H]2c3cc4c(cc3[C@@H](Nc3ccc(C#N)cc3)[C@H]3COC(=O)[C@H]23)OCO4)cc(OC)c1O | 6.19 |  | 211% |
| COc1cc([C@@H]2c3cc(O)c(O)cc3[C@@H](Nc3ccc(C#N)cc3)[C@H]3COC(=O)[C@H]23)cc(OC)c1OC | < 5.70 | > 100 µM | 33% |
| COc1cc([C@@H]2c3cc(O)c(O)cc3[C@@H](Nc3ccc(F)cc3)[C@H]3COC(=O)[C@H]23)cc(OC)c1O | < 5.68 | 25 µM | 52% |
| COc1cc([C@@H]2c3cc(O)c(O)cc3[C@@H](Nc3ccc([N+](=O)[O-])cc3)[C@H]3COC(=O)[C@H]23)cc(OC)c1OC | < 5.72 | > 100 µM | 23% |
| COc1cc2c(cc1OC)[C@@H](Nc1ccc(F)cc1)[C@H]1COC(=O)[C@@H]1[C@@H]2c1cc(OC)c(O)c(OC)c1 | 6.11 | 50 µM | 108% |
| COc1cc([C@@H]2c3cc(O)c(O)cc3[C@@H](Nc3ccc([N+](=O)[O-])cc3)[C@H]3COC(=O)[C@H]23)cc(OC)c1O | 5.82 | 20 µM | 99% |
| COc1cc([C@@H]2c3cc(O)c(O)cc3[C@@H](Nc3cccc(O)c3)[C@H]3COC(=O)[C@H]23)cc(OC)c1OC | < 5.70 | 50 µM | 4% |
| COc1cc([C@@H]2c3cc(O)c(O)cc3[C@@H](Nc3ccc(F)cc3)[C@H]3COC(=O)[C@H]23)cc(OC)c1OC | < 5.70 | 50 µM | 11% |
| COc1cc([C@@H]2c3cc(O)c(O)cc3[C@@H](Nc3cccc(O)c3)[C@H]3COC(=O)[C@H]23)cc(OC)c1O | < 5.68 | 20 µM | 18% |
| COc1cc([C@@H]2c3cc4c(cc3[C@@H](Nc3ccc([N+](=O)[O-])cc3)[C@H]3COC(=O)[C@H]23)OCO4)cc(OC)c1O | 6.31 |  | 323% |
| COc1cc([C@@H]2c3cc(O)c(O)cc3[C@@H](Nc3ccccc3)[C@H]3COC(=O)[C@H]23)cc(OC)c1O | < 5.66 | 25 µM | 84% |
| COc1cc([C@@H]2c3cc4c(cc3[C@@H](O[C@@H]3O[C@@H]5CO[C@@H](C)O[C@H]5[C@H](O)[C@H]3O)[C@H]3COC(=O)[C@H]23)OCO4)cc(OC)c1O [ETOPOSIDE] | 6.70 |  | 100% |
| COc1cc([C@@H]2c3cc(O)c(O)cc3[C@@H](Nc3ccccc3)[C@H]3COC(=O)[C@H]23)cc(OC)c1OC | < 5.68 | 50 µM | 9% |

Continued, in another order:

| pIC50 [1] | ID50 [2] | Compound | Complex formation (Nucleic Acid) |
| --- | --- | --- | --- |
| > 6.15 | 100 µM | CCOC(=O)c1ccc(N[C@@H]2c3cc(OC)c(OC)cc3[C@@H](c3cc(OC)c(O)c(OC)c3)[C@H]3C(=O)OC[C@@H]32)cc1 | 127% |
| 5.12 | > 100 µM | COc1cc2c(cc1OC)[C@@H](Nc1ccc(F)cc1)[C@H]1COC(=O)[C@@H]1[C@@H]2c1cc(OC)c(OC)c(OC)c1 | 8% |
| > 6.11 | 50 µM | COc1cc2c(cc1OC)[C@@H](Nc1ccc(C#N)cc1)[C@H]1COC(=O)[C@@H]1[C@@H]2c1cc(OC)c(O)c(OC)c1 | 125% |
| 5.26 | > 100 µM | CCOC(=O)c1ccc(N[C@@H]2c3cc(OC)c(OC)cc3[C@@H](c3cc(OC)c(OC)c(OC)c3)[C@H]3C(=O)OC[C@@H]32)cc1 | 9% |
| 5.89 | 100 µM | COc1cc2c(cc1OC)[C@@H](Nc1ccc([N+](=O)[O-])cc1)[C@H]1COC(=O)[C@@H]1[C@@H]2c1cc(OC)c(O)c(OC)c1 | 75% |
| 5.84 | 20 µM | CCOC(=O)c1ccc(N[C@@H]2c3cc(O)c(O)cc3[C@@H](c3cc(OC)c(O)c(OC)c3)[C@H]3C(=O)OC[C@@H]32)cc1 | 138% |
| 5.70 | 20 µM | COc1cc([C@@H]2c3cc(O)c(O)cc3[C@@H](Nc3ccc(C#N)cc3)[C@H]3COC(=O)[C@H]23)cc(OC)c1O | 62% |
| < 5.74 | 100 µM | CCOC(=O)c1ccc(N[C@@H]2c3cc(O)c(O)cc3[C@@H](c3cc(OC)c(OC)c(OC)c3)[C@H]3C(=O)OC[C@@H]32)cc1 | 22% |
| 5.14 | > 100 µM | COc1cc2c(cc1OC)[C@@H](Nc1ccc([N+](=O)[O-])cc1)[C@H]1COC(=O)[C@@H]1[C@@H]2c1cc(OC)c(OC)c(OC)c1 | 8% |
| 5.24 | > 100 µM | COc1cc2c(cc1OC)[C@@H](Nc1ccc(C#N)cc1)[C@H]1COC(=O)[C@@H]1[C@@H]2c1cc(OC)c(OC)c(OC)c1 | 12% |
